Here are results for ten molecules from ChEMBL document CHEMBL1123850, “Estrogenic affinity labels: synthesis, irreversible receptor binding, and bioactivity of aziridine-substituted hexestrol derivatives” (J Med Chem, 1987).

In assay [1] the test system is MCF7. Briefly: Effect on 10e-9 M estradiol stimulation of MCF-7 cell proliferation at 3x10E-7M; potent agonistic. The format is functional, cell-based. To be noted: Homo sapiens, filed as agonist.
Assay [2] concerns the target T1, Estrogen receptor (Ovis aries) (UniProt P49885+Q9TU15). As to the kind of experiment: Time dependent irreversible binding to estrogen receptor by inactivation-exchange assay; No. It counts as protein assay.
The test system of assay [3] is MCF7. As to the kind of experiment: Effect on 10e-9 M estradiol stimulation of MCF-7 cell proliferation at 3x10E-8M; Agonistic. It counts as functional, cell-based. To be noted: Homo sapiens, filed as agonist.
Assay [4] concerns the target T1, Estrogen receptor (Ovis aries). As to the kind of experiment: Time dependent irreversible binding to estrogen receptor by inactivation-exchange assay; Good. It counts as protein assay.
The test system of assay [5] is MCF7. As to the kind of experiment: Effect on 10e-9 M estradiol stimulation of MCF-7 cell proliferation at 10e-8 M. To be noted: Homo sapiens, filed as agonist. The format is functional, cell-based.
The target in assay [6] is T1, Estrogen receptor (Ovis aries). As to the kind of experiment: Time dependent irreversible binding to estrogen receptor by inactivation-exchange assay; Weak. The format is protein assay.
In assay [7] the test system is MCF7. As to the kind of experiment: Effect on 10e-9 M estradiol stimulation of MCF-7 cell proliferation at 4x10E-8M; Agonist. The format is functional, cell-based. Conditions: Homo sapiens, filed as agonist.
Assay [8] has as its system MCF7. As to the kind of experiment: Effect on 10e-9 M estradiol stimulation of MCF-7 cell proliferation at 3x10E-7M; very weak. It counts as functional, cell-based. To be noted: Homo sapiens. Put shortly:
(§1)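 MCF-7 human breast cancer cells kept 1 week in phenol red-free IMEM with 5% charcoal dextran-treated calf serum, then seeded at ca. 0.5 x 10^5 cells/flask. Next day switched to phenol red- and insulin-free medium holding compound, estradiol (10^-9 M), hydroxytamoxifen or 0.1% ethanol vehicle, renewed every 48 h. Cells counted after 8 days. Agonism is growth relative to estradiol; antagonism is suppression of estradiol-stimulated growth.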

The subject of assay [9] is MCF7. As to the kind of experiment: Effect on 10e-9 M estradiol stimulation of MCF-7 cell proliferation at 3E-7M: Weak antagonistic. It counts as functional, cell-based. Conditions: Homo sapiens, filed as antagonist.
Assay [10] relates to MCF7. As to the kind of experiment: Effect on 10e-9 M estradiol stimulation of MCF-7 cell proliferation at 4x10E-8M; Agonistic. The format is functional, cell-based. Conditions: Homo sapiens, filed as agonist. Put shortly: as §1
Assay [11] concerns MCF7. Briefly: Effect on 10e-9 M estradiol stimulation of MCF-7 cell proliferation at 3x10E-7M;weak agonistic. It counts as functional, cell-based. Conditions: Homo sapiens, filed as partial agonist. In a few lines:
as §1

Molecules are shown by their SMILES. Active and inactive are the calls of the source. No cut-off for these calls is given here.

Consider `CC[C@H](c1ccc(O)cc1)[C@@H](C(=O)N1CC1)c1ccc(O)cc1`, for which the Activity result in the assay with MCF7 [1] was “Agonist”. Moreover, the Irreversible binding result in assay [2] is “inactive”.
Take `CC[C@H](c1ccc(O)cc1)[C@@H](CSCCCN1CC1)c1ccc(O)cc1`: the Activity entry with MCF7 [3] was “Agonist”. Further, the Irreversible binding result in assay [4] was “Time-dependent effect”.
On to `CC[C@H](c1ccc(O)cc1)[C@@H](C(=O)CCCCN1CC1)c1ccc(O)cc1`, for which, in [4], the Irreversible binding entry was “Time-dependent effect”. In the assay on MCF7 [5], the Activity result was “Agonist”.
Consider `CC[C@H](c1ccc(O)cc1)[C@@H](C(=O)OCCN1CC1)c1ccc(O)cc1`, for which the Activity entry in the assay on MCF7 [1] was “Agonist”. Besides, the Irreversible binding result in assay [6] was “Partially active”.
Regarding `CC[C@H](c1ccc(O)cc1)[C@@H](CSCCN1CC1)c1ccc(O)cc1`, in the assay with MCF7 [7], the Activity result is “Agonist”. For the same molecule, the Irreversible binding result in [2] is “inactive”.
For the molecule `CC[C@H](c1ccc(O)cc1)[C@@H](CCCCN1CCNCC1)c1ccc(O)cc1`, in the assay with MCF7 [8], the result was inactive.
Consider `CC[C@H](c1ccc(O)cc1)[C@@H](CCCCN1CC1)c1ccc(O)cc1`, for which the Activity entry in the assay on MCF7 [9] is on record as “Partial antagonist”. The Irreversible binding entry in assay [4] is “Time-dependent effect”.
For `CC[C@H](c1ccc(O)cc1)[C@@H](CSCCCN(C)C)c1ccc(O)cc1`, the Activity entry in the assay with MCF7 [10] was “Agonist”.
In the case of `CC[C@H](c1ccc(O)cc1)[C@@H](C(=O)CCCCN(C)C)c1ccc(O)cc1`, in the assay with MCF7 [11], the Activity result is “Partial agonist”.
With `CC[C@H](c1ccc(O)cc1)[C@@H](C(=O)OCCCN1CC1)c1ccc(O)cc1`, the Activity result with MCF7 [1] is “Agonist”. Further, in [6], the Irreversible binding entry was “Partially active”.
